XiGFP reactiv: activators of X-chromosome reactivation in mouse fibroblasts | 0.055% of 360,000 active | activation, % at 7.58 µM | AID 743238 | XiGFP mouse fibroblasts, % GFP-positive cells imaging, 3 d; cells co-treated with 5-aza-dC sensitizer; scaled so ellipticine positive control = 100%;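 active = mean normalized replicate activation at least 10% and every replicate at or above 10%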
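assay system = SV40-immortalized XiGFP fibroblast cells, line 68-5-11 | buffer or medium = DMEM plus 5-aza-dC sensitizer | doses = single-point pinned compound dosing | times = 3-day compound exposure, then 15 min fixation at room temperature | benchmarks = positive control ellipticine, 6 µM final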
TWEAK Fn14 block: TWEAK-Fn14 signaling inhibition | TWEAK-stimulated Fn14 reporter cells, luciferase luminescence, 8 h | inhibition, % at 10 µM | 2% of 360,000 active; in the data active = inhibition above about 50%
TROY signal inh: TROY signaling inhibition | Q293 LMP1-TROYcd NF-kB luciferase reporter, 4 h | inhibition, % at 10 µM | 0.98% of 360,000 active | AID 1347056;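 active = compounds whose plate-normalised and pattern-corrected inhibition of the luciferase reporter signal at the single screening dose is 50% or more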
LGR2 antag: inhibitors of bursicon-induced Drosophila LGR2 receptor cAMP signaling. inhibition, % at 9.99 µM. AID 720647. 0.35% of 380,000 active. HEK293 LGR2, CRE-luciferase, bursicon-stimulated, 4 h;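 active = drop in luminescence signal, shown as inhibition above about 50% in the replicate tests, limit read from the data, passing the limit was not always enough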;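 also: agonist challenge used bursicon conditioned medium at about half maximal strength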
CaV13 ICDI inh: Primary screen for inhibitors of IQ motif and Ca2+-dependent inactivation inhibitor domain binding in CACNA1D, Förster resonance energy transfer in living cells, … | HEK cells, CFP/YFP FRET ICDI-IQ, plate reader, 10 min; percent FRET-ratio fall versus neutral wells | inhibition, % at 12.3 µM | 0.098% of 340,000 active | AID 743397;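 active = mean replicate inhibition of at least 30% and at least 1% of replicates passing that level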
A number is an active result; n = inactive; u = inconclusive; x = not tested or not shown; + = active, no number. Hits are enriched below; roughly 2% of the tested compounds scored in any of these assays.

SMILES	XiGFP reactiv	TWEAK Fn14 block	TROY signal inh	LGR2 antag	CaV13 ICDI inh
O=[N+]([O-])c1ccc(Sc2nnnn2-c2ccccc2)c(Cl)c1	x	n	n	n	n
Cn1c(Oc2ccc(Cl)cc2)c(C=O)c2ccccc21	x	64.1	n	x	x
CCCn1c2c(c(=N)c3c1CCC3)CCC2	n	n	n	n	n
COc1ccc(NC(=O)Nc2ccc3c(c2)CC(=O)N([C@H](C)CO)C[C@H](C)[C@@H](CN(C)CC2CC2)O3)cc1	n	x	x	n	x
Cc1ccc(-c2cc(C(=O)NCc3cnn(C)c3C)c3cc(Br)ccc3n2)cc1	x	n	n	x	n
C[C@H](CO)N1C[C@H](C)[C@@H](CN(C)S(=O)(=O)c2ccc(Cl)cc2)Oc2c(NC(=O)c3cnccn3)cccc2C1=O	n	x	x	n	x
COC(=O)C[C@@H]1CC[C@@H]2[C@H](COc3ccc(NC(=O)c4cnccn4)cc3C(=O)N2C)O1	n	x	x	n	x
CC1=CC(C)(C)Nc2ccc(OC(=O)C(Cc3ccccc3)N3C(=O)c4ccccc4C3=O)cc21 (configuration not stated)	x	110.3	n	x	n
CC(=O)c1sc(N/N=C/c2cccc(O)c2)nc1C	n	n	n	n	n
CN(C)/C=N/C(=S)Nc1ccc(Cl)c(Cl)c1	n	n	n	n	n
Cc1nnsc1NC(=O)OCc1ccc(C(C)(C)C)cc1	x	56	x	n	n
O=C(Nc1nc(-c2ccccc2)cs1)c1ccccc1NS(=O)(=O)c1ccc(F)cc1	n	88.0	n	u	n
O=C(NC1=NC2CCCCC2N1)c1ccccc1 (configuration not stated)	x	76	n	n	x
Cc1ccccc1C(=O)N1CCC2CC1c1cc(Cl)ccc12 (configuration not stated)	x	n	81	n	n
Cc1cc(NC(=O)c2ccc3c(c2)C(=O)N(C(C)(C)C)C3=O)no1	n	n	n	x	n
O=C(Nc1ccc(Cl)cc1)c1cc2c(cc1O)[nH]c1ccccc12	n	82	55	n	n
C[C@@H]1CCCCO[C@@H](CN(C)C(=O)NC2CCCCC2)[C@H](C)CN([C@@H](C)CO)C(=O)c2cc(NS(=O)(=O)c3cn(C)cn3)ccc2O1	n	x	x	n	x
CCOC(=O)c1c(C)[nH]c(C(=O)OCC(=O)NC2CCS(=O)(=O)C2)c1C (configuration not stated)	x	86.8	x	n	x
CCOC(=O)N1CCN(S(=O)(=O)c2ccc(C)cc2)CC1	n	77	n	n	n
Cc1cc(C(=O)COC(=O)c2ccc(O)cc2O)c(C)n1-c1ccc(OC(F)F)cc1	n	n	n	n	n
O=C(NC1CCCCC1)C(c1ccccc1)N(Cc1ccco1)C(=O)c1csnn1 (configuration not stated)	n	64	n	n	n
CCOC(=O)CN(C(=O)CSc1nnc2c(n1)[nH]c1ccc(OC)cc12)c1ccc(F)cc1	x	66	74	x	n
Cc1cc(C(=O)N/N=C/c2ccc(N(C)C)cc2)c2ccccc2n1	n	51	54	n	n
Cc1cc(-c2ccc(C(C)C)c(S(=O)(=O)N3CCOc4ccccc43)c2)on1	n	n	n	n	n
O=C(NCCCc1ccccc1)c1cccc(NC(=O)C2CCCCC2)c1	n	54	n	n	x
SMILES	XiGFP reactiv	TWEAK Fn14 block	TROY signal inh	LGR2 antag	CaV13 ICDI inh
Cc1cccc(C)c1Nc1nc2ccccc2o1	n	n	n	x	n
Cc1cccc2c3nc4ccccc4nc3n(C)c12	n	54	n	n	n
Cc1nc(-c2cccc(NC(=O)c3ccco3)c2)cs1	n	n	n	n	x
C=CC[n+]1c(-c2ccc(OC)cc2)csc1NNC(=O)Nc1ccccc1	x	n	n	n	n
CSc1ccccc1C(=O)Nc1ccc2c(c1)OCCO2	x	n	n	x	n
CCOC(=O)N1CCN(C(=O)c2ccc(Cn3c(=S)[nH]c4cc(OCC)c(OCC)cc4c3=O)cc2)CC1	n	n	58	u	n
O=C(N/N=C/c1ccc(OC(F)F)cc1OC(F)F)c1ccc(Br)cc1	n	n	n	n	n
CCCc1cc(=O)[nH]c(Nc2ccc3c(c2)OCCO3)n1	n	58	n	n	n
